From PubChem BioAssay
Yeast growth inh = yeast BB579 growth reduction in restrictive medium; actives 0.51% (n = 140,000); inhibition, % at 10 µM; S. cerevisiae BB579 growth, OD615, 48 h;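 active = inhibition above a set limit, 3 SD over the mean compound inhibition, cut at about 44% in these data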
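controls = amphotericin B 10 µg/mL, positive | assay system = DeaD yeast strain BB579 | schedule = 48 h compound exposure at 30 °C after 4 h preincubation | detection = OD615 turbidity measurement | medium = restrictive CSMM-D medium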
RAM network inh = blocks the yeast RAM network | actives 1.8% (n = 190,000) | inhibition, % at 50 µM | S. cerevisiae dse1pr::URA3 reporter, 5-FOA growth OD615, 2 d; analog-sensitive cbk1-as2 kinase mutant strain;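 active = inhibition above a set limit, 3 SD over mean compound inhibition, cut at about 8.4% in these data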;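 note: 0% = DMSO-only wells with no growth and 100% = 10 µM 1-NA-PP1 full growth; inhibition rescues growth on 5-FOA so higher OD means more RAM inhibition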
Yeast lifespan up = extends the lifespan of yeast; S. cerevisiae growth with nicotinamide, OD615; deaD strain in restrictive glucose medium; inhibition of the nicotinamide effect, % at 10 µM; actives 0.68% (n = 130,000); AID 775;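 active = inhibition above a set limit, placed 3 SD over the median of all compounds, cut at about 26% in these data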;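 note: 0% = nicotinamide-treated wells and 100% = cells grown without nicotinamide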
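Measured by: optical density (absorbance) at 615 nm; System: modified budding yeast, DeaD strain; Medium: restrictive CSMM-D dextrose medium; Timing: 4 h preincubation then 48 h treatment at 30 °C.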
RAM efflux-def = RAM network inhibition, efflux-deficient strain; shares compounds with RAM network inh; S. cerevisiae efflux-deficient reporter strain, 5-FOA growth OD615, 2 days; max inhibition, %; 1,200 tested, under 10 active; AID 1305; call rule not given here;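 note: plate controls were vehicle for no effect and reference inhibitor for full effect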
Starred values were filed as active, the others as inactive; . = not tested or not shown. In the library only some 2.6% were active in any assay of this set; here they are far more common.

SMILES	Yeast growth inh	RAM network inh	Yeast lifespan up	RAM efflux-def
O=C(CNC(=O)c1ccc(Cl)cc1)NCC(F)(F)F	1	0	4	.
Cc1cccc(/C=N\NC(=O)c2sccc2-n2cccc2)c1	12	2	-9	.
CC(=O)Nc1ccc(NC(=O)COC(=O)c2cnccn2)cc1	.	2	.	.
Cc1cc(C)n(CC(=O)N2CCCC(C(=O)c3cccc(OC(C)C)c3)C2)n1 (stereo not drawn)	.	1	.	.
CCCCOc1ccc(/C=C2/Sc3ccccc3C2=O)cc1	-39	17*	-14	5
O=C1CCC(/C=C/c2ccccc2)=NN1Cc1ccc(Cl)c(Cl)c1	-28	13*	-13	4
O=C(CSc1nc2ccccc2s1)Nc1ccc(N2CCOCC2)c(Cl)c1	-40	5	-7	.
O=C(/C(Cl)=C/Nc1ccc(Br)cn1)C(F)(F)F	.	5	.	.
COc1ccc(Cn2c(-c3ccc(Br)cc3)c[n+]3ccccc23)cc1	-23	2	-7	.
CC(=O)c1ccc(NC(=O)Nc2ccc3c(c2)N(C)C(=O)CS3)cc1	-8	2	-3	.
Cc1cc(C)c(C)c(S(=O)(=O)N2CCC(C(=O)OCC(=O)N3c4ccccc4NC(=O)C3(C)C)CC2)c1C	-58	12*	0	2
COc1ccc(C(=O)NCCSc2ccccc2)cc1OC	.	2	.	.
NS(=O)(=O)c1ccc(NC(=O)COC(=O)c2cn(-c3ccccc3)nc2-c2ccc(F)cc2)cc1	-29	6	-2	.
COC(=O)c1ccc(-c2ncc(-c3cccc4ccccc34)o2)cc1	-13	13*	.	2
Cc1cc(Oc2ccc(Cl)cc2)nc(-c2ccccc2O)n1	-41	14*	-11	2
O=C(/C=C/c1ccc(Br)cc1)N1CCN(c2cccc(C(F)(F)F)c2)CC1	-36	12*	7	3
COc1ccc(-c2ccc(-c3noc(-c4cccc(OC)c4)n3)c(OC)n2)cc1	-23	15*	-17	3
FC(F)(F)c1ccc(Nc2nnnc3ccccc23)cc1	.	2	.	.
CCOC(=O)CSc1ccc(S(=O)(=O)N2CCCC2)cc1[N+](=O)[O-]	.	1	.	.
CC1CCCCN1C(=O)Cn1cc(C=O)c2ccccc21 (stereo not drawn)	-11	0	0	.
CC(C)(C)c1ccc(C(=O)O)c(C(=O)c2ccccc2)c1	.	0	.	.
c1ccc2c(c1)OCCOCCOCCOCCOCCOc1ccccc1OCCOCCOCCO2	-27	1	1	.
COc1ccc(-c2nc3ccccc3c(=O)n2CCN2CCOCC2)cc1	-43	1	3	.
CCOC(=O)c1cc(-c2ccccc2)sc1NC(=O)COC(=O)c1cccc(S(N)(=O)=O)c1	.	6	.	.
NNC(=O)c1nc[nH]c1C(=O)Nc1ccccc1[N+](=O)[O-]	.	2	.	.
SMILES	Yeast growth inh	RAM network inh	Yeast lifespan up	RAM efflux-def
CCCCC(CC)Cn1c(N)c(C#N)c2nc3ccccc3nc21 (stereo not drawn)	-3	2	0	.
CCC(C)(C)NC(=O)C(c1cccnc1)N(C(=O)c1csnn1)c1ccc(C)cc1 (stereo not drawn)	.	2	.	.
COc1ccc(CN(CC2CCC(C(=O)O)CC2)C(=S)Nc2cccc(C)c2)cc1 (stereo not drawn)	.	-1	.	.
CCC(Sc1nc(N)c(NC(=O)c2ccc(OC)cc2)c(=O)[nH]1)C(=O)O (stereo not drawn)	.	0	.	.
COc1ccc(Nc2nnc(SCC3CCCCO3)s2)cc1 (stereo not drawn)	.	0	.	.
Cc1cccc(Cn2nc(C)cc2NC(=O)CCCn2ccc([N+](=O)[O-])n2)c1	.	1	.	.
CCc1nnc(NC(=O)Cc2ccc(Br)cc2)s1	.	-1	.	.
CC(C)COc1ccc(/C=C2/Sc3ccccc3C2=O)cc1	-60	21*	1	7
COC(=O)c1ccc(-c2nc3ccc(C)cc3o2)cc1	-24	2	-19	.
Cc1ccc(OCc2nnc(SCC(=O)Nc3ccc4c(c3)OCCO4)n2Cc2ccco2)cc1	-35	12*	-5	1
O=C1C(C=NCc2ccncc2)=C(O)c2ccccc21	-73	1	10	.
COc1ccc(NC(=O)N2CCCC(c3nc(-c4ccc(C(C)C)cc4)no3)C2)cc1 (stereo not drawn)	-21	12*	-12	2
Cc1cc(C)cc(NC(=O)CSc2nc3c(c(=O)[nH]2)CN(Cc2ccc(F)cc2)CC3)c1	-18	0	8	.
CCOC(=O)Cc1csc(NC(=O)NC2(C(F)(F)F)Oc3ccccc3O2)n1	-29	14*	-2	1
CNCC(C)COc1ccccc1OCc1ccccc1 (stereo not drawn)	-17	20*	1	2
Cc1ccc(CNC(=O)C(Cc2ccccc2)NS(=O)(=O)c2ccc(Br)s2)cc1 (stereo not drawn)	-37	2	9	.
CCn1c(=O)c(C(=O)NCc2cccnc2)c(O)c2ccccc21	-34	0	17	.
CC1CC1c1ccc(/C=C(\C#N)C(=O)Nc2ccc(Cl)cc2Cl)o1 (stereo not drawn)	4	0	-2	.
CCCCc1ccc(NC(=S)Nc2ccc(Cl)c(S(=O)(=O)N(C)C)c2)cc1	-10	16*	3	6
CSCC[C@H](NC(=O)c1nn(C)c(=O)c2ccccc12)c1nc2ccccc2[nH]1	-50	0	-11	.
CCOc1ccc(-c2nnn(CC(=O)NCc3ccc(OC)cc3)n2)cc1OCC	-50	1	-8	.
O=C(N/N=C/c1cccc([N+](=O)[O-])c1)C1COc2ccccc2O1 (stereo not drawn)	.	0	.	.
CCOC(=O)c1c(-c2ccccc2)csc1NC(=O)CSc1ccccc1	-37	13*	3	4
COC(=O)c1ccccc1NC(=O)CCCn1nc([N+](=O)[O-])c(Br)c1C	.	1	.	.
NC(=O)Cn1c(=O)n(CCc2ccccc2)c(=O)c2c3c(sc21)CCCC3	-5	0	-7	.
SMILES	Yeast growth inh	RAM network inh	Yeast lifespan up	RAM efflux-def
CCN1CCN(c2nc(S(=O)(=O)c3ccc(C)cc3)c(Cl)s2)CC1	.	1	.	.
CS(=O)(=O)c1cnc(-c2cccnc2)nc1N	.	1	.	.
C=CCO/N=C(/C)c1c(O)c(CC)c(-c2ccccc2)n(-c2ccccc2)c1=O	-29	13*	.	2
Cn1c(=O)c2c(nc(SCC(=O)c3cccs3)n2Cc2ccc(F)cc2)n(C)c1=O	-61	2	-8	.
O=C(O)CN1C(=O)/C(=C/c2ccc(SCc3ccccc3)o2)SC1=S	.	7	.	.
Cn1cc([N+](=O)[O-])c(C(=O)Nc2cc(Oc3ccccc3)cc([N+](=O)[O-])c2)n1	-44	5	5	.
CCOc1ccccc1NC(=S)N1CCC(NC(=O)C(C)(C)C)CC1	.	1	.	.
O=C(CC1SC(=O)N(c2ccccc2)C1=O)Nc1ccccc1 (stereo not drawn)	4	8	16	.
CCCCC1S/C(=N/N=C/c2ccc(OC)cc2)N(Cc2ccc(OC)cc2)C1=O (stereo not drawn)	-11	14*	5	6
CCOC(=O)C1CN(S(=O)(=O)c2cccc(C(F)(F)F)c2)c2cc(CC(=O)OC)ccc2O1 (stereo not drawn)	-34	16*	-5	2
O=[N+]([O-])c1cccc(S(=O)(=O)c2cccc([N+](=O)[O-])c2)c1	.	1	.	.
C=CCN=C1CCCc2c1[nH]c1ccc(C)cc21	.	0	.	.
CC(=O)Nc1ccc(S(=O)(=O)Nc2nc3ccccc3nc2Nc2ccc3ccccc3c2)cc1	-22	16*	2	3
COc1cccc(CSc2nc3sc(C)c(C)c3c(=O)n2Cc2ccco2)c1	-27	16*	2	5
Cc1cc(C)c(NC(=O)/C(=C/c2ccccc2)c2ccccc2)c(C)c1	-4	13*	59	3
